# Assays:
# Settings in all cases: stereoisomer not certain
# OR2H2 (Homo sapiens) = molecular target: T1, OR2H2 (Homo sapiens) (UniProt O95918)
# T1 sequence (whole entry): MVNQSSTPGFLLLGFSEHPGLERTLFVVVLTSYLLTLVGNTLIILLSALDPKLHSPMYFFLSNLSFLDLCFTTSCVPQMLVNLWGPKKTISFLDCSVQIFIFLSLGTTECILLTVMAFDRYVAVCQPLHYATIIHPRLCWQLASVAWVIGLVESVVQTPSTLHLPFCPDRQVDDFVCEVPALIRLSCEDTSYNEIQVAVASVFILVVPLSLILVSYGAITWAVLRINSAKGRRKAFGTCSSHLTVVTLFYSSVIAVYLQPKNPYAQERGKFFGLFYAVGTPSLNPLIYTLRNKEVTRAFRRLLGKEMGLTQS
# In short: (§1)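 Values were gathered from published papers (main text and supplementary material), with extra details requested from the original authors when needed, and checked for typos and inconsistencies. Each receptor–molecule pair is called responsive (active) if the original authors judged the measured signal statistically different from baseline, and non-responsive (inactive) otherwise. Assay methods varied by source, often transient mammalian cell-line luciferase assays. Recorded details include cell line, G-protein, co-transfected protein and tags.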
# OR2J3 (Homo sapiens) = molecular target: T2, OR2J3 (Homo sapiens) (UniProt O76001)
# T2 sequence (whole entry): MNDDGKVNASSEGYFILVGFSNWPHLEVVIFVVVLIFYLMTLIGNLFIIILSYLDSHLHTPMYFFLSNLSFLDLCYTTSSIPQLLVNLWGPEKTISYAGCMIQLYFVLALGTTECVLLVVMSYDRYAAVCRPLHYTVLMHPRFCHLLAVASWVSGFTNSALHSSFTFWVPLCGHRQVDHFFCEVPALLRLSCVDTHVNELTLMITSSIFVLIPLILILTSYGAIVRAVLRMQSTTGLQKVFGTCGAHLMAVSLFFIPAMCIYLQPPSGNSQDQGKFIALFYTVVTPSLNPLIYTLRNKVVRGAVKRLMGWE
# In short: as §1
# OR2J3 = test system: OR2J3
# In short: as §1
# OR2J2 [1] = test system: OR2J2
# In short: as §1
# Target sequence in this assay (as listed by the source): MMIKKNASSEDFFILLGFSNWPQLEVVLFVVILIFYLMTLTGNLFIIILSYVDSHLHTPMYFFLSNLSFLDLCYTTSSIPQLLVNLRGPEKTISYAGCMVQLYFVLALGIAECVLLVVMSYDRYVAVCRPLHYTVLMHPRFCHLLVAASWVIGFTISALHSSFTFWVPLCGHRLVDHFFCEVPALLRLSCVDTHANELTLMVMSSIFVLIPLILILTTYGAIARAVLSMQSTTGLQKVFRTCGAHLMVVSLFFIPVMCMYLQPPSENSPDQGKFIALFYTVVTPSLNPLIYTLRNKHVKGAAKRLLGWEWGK
# OR2J2 [2] = test system: OR2J2; remark: listed apart in the source
# In short: as §1
# Target sequence in this assay (as listed by the source): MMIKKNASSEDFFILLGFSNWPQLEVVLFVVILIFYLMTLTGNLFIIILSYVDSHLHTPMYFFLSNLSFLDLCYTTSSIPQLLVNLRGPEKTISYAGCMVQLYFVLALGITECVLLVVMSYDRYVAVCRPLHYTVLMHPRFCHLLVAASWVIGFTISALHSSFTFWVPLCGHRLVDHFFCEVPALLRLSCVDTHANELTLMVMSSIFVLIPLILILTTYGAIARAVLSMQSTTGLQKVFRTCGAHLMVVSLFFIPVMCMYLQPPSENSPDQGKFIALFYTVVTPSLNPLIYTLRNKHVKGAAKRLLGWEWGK
# OR2J2 (Homo sapiens) = molecular target: T3, OR2J2 (Homo sapiens) (UniProt O76002)
# T3 sequence (whole entry): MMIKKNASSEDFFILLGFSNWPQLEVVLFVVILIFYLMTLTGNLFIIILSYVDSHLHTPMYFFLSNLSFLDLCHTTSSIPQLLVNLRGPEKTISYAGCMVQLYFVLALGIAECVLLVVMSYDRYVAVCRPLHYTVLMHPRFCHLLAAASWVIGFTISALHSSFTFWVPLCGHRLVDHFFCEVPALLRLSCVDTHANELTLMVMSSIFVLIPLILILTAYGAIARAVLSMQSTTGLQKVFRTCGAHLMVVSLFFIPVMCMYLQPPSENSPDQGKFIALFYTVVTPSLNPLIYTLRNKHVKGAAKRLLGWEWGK
# In short: as §1
# OR2H1 (Homo sapiens) = OR2H1 (Homo sapiens) (UniProt Q9GZK4)
# In short: as §1
# OR2J1 (Homo sapiens) = OR2J1 (Homo sapiens) (UniProt Q9GZK6)
# In short: as §1
# OR2H2 = test system: OR2H2
# In short: as §1
# OR2J1 L14I V182A = test system: OR2J1 L14I V182A
# In short: as §1
# Sequence of OR2H1 (Homo sapiens) (Q9GZK4 whole entry): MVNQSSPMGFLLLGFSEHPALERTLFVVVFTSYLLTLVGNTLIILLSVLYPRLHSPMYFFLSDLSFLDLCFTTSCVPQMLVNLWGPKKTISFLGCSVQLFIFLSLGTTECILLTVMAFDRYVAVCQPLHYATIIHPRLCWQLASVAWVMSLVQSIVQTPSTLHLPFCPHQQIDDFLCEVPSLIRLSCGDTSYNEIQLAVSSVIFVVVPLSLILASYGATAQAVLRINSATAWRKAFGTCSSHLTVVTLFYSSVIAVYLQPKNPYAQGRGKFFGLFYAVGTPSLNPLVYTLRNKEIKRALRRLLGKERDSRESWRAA
# Sequence of OR2J1 (Homo sapiens) (Q9GZK6 whole entry): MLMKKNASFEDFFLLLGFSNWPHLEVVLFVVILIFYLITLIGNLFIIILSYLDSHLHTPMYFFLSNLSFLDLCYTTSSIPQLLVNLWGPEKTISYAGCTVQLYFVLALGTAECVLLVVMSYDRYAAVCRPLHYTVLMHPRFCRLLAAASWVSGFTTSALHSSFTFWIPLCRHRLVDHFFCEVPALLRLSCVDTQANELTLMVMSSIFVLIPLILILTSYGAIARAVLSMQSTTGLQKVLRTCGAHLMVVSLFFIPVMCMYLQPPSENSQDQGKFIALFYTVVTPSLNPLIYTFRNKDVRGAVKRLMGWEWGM
# Sequence of OR2J3 (as listed by the source): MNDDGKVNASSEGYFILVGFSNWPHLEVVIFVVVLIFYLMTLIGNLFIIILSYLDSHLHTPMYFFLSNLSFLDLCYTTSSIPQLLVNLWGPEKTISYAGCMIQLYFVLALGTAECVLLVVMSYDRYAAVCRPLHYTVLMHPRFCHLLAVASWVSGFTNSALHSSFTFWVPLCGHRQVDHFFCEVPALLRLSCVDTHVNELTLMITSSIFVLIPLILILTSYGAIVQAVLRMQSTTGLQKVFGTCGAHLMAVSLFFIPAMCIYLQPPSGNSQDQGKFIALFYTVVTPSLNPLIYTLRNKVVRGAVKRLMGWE
# Sequence of OR2H2 (as listed by the source): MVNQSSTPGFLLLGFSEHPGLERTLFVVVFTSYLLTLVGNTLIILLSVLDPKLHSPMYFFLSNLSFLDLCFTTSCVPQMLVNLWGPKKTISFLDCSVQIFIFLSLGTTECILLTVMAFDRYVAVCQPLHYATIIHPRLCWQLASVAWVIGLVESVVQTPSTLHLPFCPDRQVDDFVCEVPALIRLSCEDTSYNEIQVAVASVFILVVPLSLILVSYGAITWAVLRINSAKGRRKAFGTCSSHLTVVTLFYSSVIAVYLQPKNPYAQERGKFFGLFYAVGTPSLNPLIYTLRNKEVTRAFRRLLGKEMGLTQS
compound,measurement,setting,value
O=CC=Cc1ccccc1,odorant receptor agonist call,OR2H2 (Homo sapiens),inactive
same,odorant receptor agonist call,OR2J3 (Homo sapiens),active
same,odorant receptor agonist call,OR2J3,active
CCCCOC(=O)c1ccccc1N,odorant receptor agonist call,OR2J2 [1],active
same,odorant receptor agonist call,OR2J2 [2],active
O=c1cc(O)c2ccccc2o1,odorant receptor agonist call,OR2J2 (Homo sapiens),inactive
Cc1c([N+](=O)[O-])c(C)c([N+](=O)[O-])c(C(C)(C)C)c1[N+](=O)[O-],odorant receptor agonist call,OR2H1 (Homo sapiens),inactive
same,odorant receptor agonist call,OR2H2 (Homo sapiens),inactive
same,odorant receptor agonist call,OR2J1 (Homo sapiens),inactive
same,odorant receptor agonist call,OR2J2 (Homo sapiens),inactive
same,odorant receptor agonist call,OR2J3 (Homo sapiens),active
C=CCc1ccccc1,odorant receptor agonist call,OR2J2 (Homo sapiens),inactive
CCC1CCC(=O)O1 (stereo unspecified),odorant receptor agonist call,OR2J2 (Homo sapiens),inactive
C=CCOC(=O)Cc1ccccc1,odorant receptor agonist call,OR2H1 (Homo sapiens),inactive
same,odorant receptor agonist call,OR2H2 (Homo sapiens),inactive
same,odorant receptor agonist call,OR2H2,inactive
same,odorant receptor agonist call,OR2J1 (Homo sapiens),inactive
same,odorant receptor agonist call,OR2J1 L14I V182A,inactive
same,odorant receptor agonist call,OR2J2 (Homo sapiens),inactive
same,odorant receptor agonist call,OR2J2 [2],inactive
same,odorant receptor agonist call,OR2J3 (Homo sapiens),inactive
